# Columns and labels:
# Assay type in all cases: functional
# [1] = test system: Bacillus subtilis; assay: Antibacterial activity against Bacillus subtilis PTCC 1365 at 100 ug/ml after 24 hrs by disk diffusion sensitivity assay; conditions: PTCC 1365, 24 h, read-out: IZ
# In short: (§1)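 Disc diffusion on Mueller–Hinton agar poured 5 mm deep, swabbed with 1.2 × 10⁸ CFU/mL bacterial suspension (0.5 McFarland). Compounds dissolved in DMF, diluted with ethanol to 100–600 µg/mL solutions, loaded onto 6.25 mm filter-paper discs. Discs placed in triplicate, incubated 24 h at 37 °C. Average inhibition zone reported, maximum across concentrations shown. Streptomycin used as standard.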
# [2] = Antibacterial activity against Escherichia coli HB101 BA 7601C at 100 ug/ml after 24 hrs by disk diffusion sensitivity assay; conditions: read-out: IZ; in short: as §1
# [3] = test system: Pseudomonas aeruginosa; assay: Antibacterial activity against Pseudomonas aeruginosa PTCC 1431 at 100 ug/ml after 24 hrs by disk diffusion sensitivity assay; conditions: PTCC 1431, 24 h, read-out: IZ; in short: as §1
# [4] = test system: Staphylococcus aureus; assay: Antibacterial activity against Staphylococcus aureus PTCC 1074 at 100 ug/ml after 24 hrs by disk diffusion sensitivity assay; conditions: PTCC 1074, 24 h, read-out: IZ; in short: as §1
# [5] = Antibacterial activity against Escherichia coli HB101 BA 7601C at 400 ug/ml after 24 hrs by disk diffusion sensitivity assay; conditions: read-out: IZ; in short: as §1
# [6] = test system: Pseudomonas aeruginosa; assay: Antibacterial activity against Pseudomonas aeruginosa PTCC 1431 at 400 ug/ml after 24 hrs by disk diffusion sensitivity assay; conditions: PTCC 1431, 24 h, read-out: IZ; in short: as §1
# [7] = test system: Staphylococcus aureus; assay: Antibacterial activity against Staphylococcus aureus PTCC 1074 at 400 ug/ml after 24 hrs by disk diffusion sensitivity assay; conditions: PTCC 1074, 24 h, read-out: IZ; in short: as §1
# [8] = test system: Bacillus subtilis; assay: Antibacterial activity against Bacillus subtilis PTCC 1365 at 400 ug/ml after 24 hrs by disk diffusion sensitivity assay; conditions: PTCC 1365, 24 h, read-out: IZ; in short: as §1
# [9] = test system: Bacillus subtilis; assay: Antibacterial activity against Bacillus subtilis PTCC 1365 at 300 ug/ml after 24 hrs by disk diffusion sensitivity assay; conditions: PTCC 1365, 24 h, read-out: IZ; in short: as §1
# [10] = Antibacterial activity against Escherichia coli HB101 BA 7601C at 300 ug/ml after 24 hrs by disk diffusion sensitivity assay; conditions: read-out: IZ; in short: as §1
# [11] = test system: Pseudomonas aeruginosa; assay: Antibacterial activity against Pseudomonas aeruginosa PTCC 1431 at 300 ug/ml after 24 hrs by disk diffusion sensitivity assay; conditions: PTCC 1431, 24 h, read-out: IZ; in short: as §1
# [12] = test system: Staphylococcus aureus; assay: Antibacterial activity against Staphylococcus aureus PTCC 1074 at 300 ug/ml after 24 hrs by disk diffusion sensitivity assay; conditions: PTCC 1074, 24 h, read-out: IZ; in short: as §1
# [13] = test system: Bacillus subtilis; assay: Antibacterial activity against Bacillus subtilis PTCC 1365 at 200 ug/ml after 24 hrs by disk diffusion sensitivity assay; conditions: PTCC 1365, 24 h, read-out: IZ; in short: as §1
# [14] = Antibacterial activity against Escherichia coli HB101 BA 7601C at 200 ug/ml after 24 hrs by disk diffusion sensitivity assay; conditions: read-out: IZ; in short: as §1
# [15] = test system: Pseudomonas aeruginosa; assay: Antibacterial activity against Pseudomonas aeruginosa PTCC 1431 at 200 ug/ml after 24 hrs by disk diffusion sensitivity assay; conditions: PTCC 1431, 24 h, read-out: IZ; in short: as §1
# [16] = test system: Staphylococcus aureus; assay: Antibacterial activity against Staphylococcus aureus PTCC 1074 at 200 ug/ml after 24 hrs by disk diffusion sensitivity assay; conditions: PTCC 1074, 24 h, read-out: IZ; in short: as §1
# [17] = test system: Bacillus subtilis; assay: Antibacterial activity against Bacillus subtilis PTCC 1365 at 500 ug/ml after 24 hrs by disk diffusion sensitivity assay; conditions: PTCC 1365, 24 h, read-out: IZ; in short: as §1
# [18] = Antibacterial activity against Escherichia coli HB101 BA 7601C at 500 ug/ml after 24 hrs by disk diffusion sensitivity assay; conditions: read-out: IZ; in short: as §1
# [19] = test system: Pseudomonas aeruginosa; assay: Antibacterial activity against Pseudomonas aeruginosa PTCC 1431 at 500 ug/ml after 24 hrs by disk diffusion sensitivity assay; conditions: PTCC 1431, 24 h, read-out: IZ; in short: as §1
# [20] = test system: Staphylococcus aureus; assay: Antibacterial activity against Staphylococcus aureus PTCC 1074 at 500 ug/ml after 24 hrs by disk diffusion sensitivity assay; conditions: PTCC 1074, 24 h, read-out: IZ; in short: as §1
# [21] = Antibacterial activity against Escherichia coli HB101 BA 7601C at 10 ug/ml after 24 hrs by disk diffusion sensitivity assay; conditions: read-out: IZ
# [22] = test system: Pseudomonas aeruginosa; assay: Antibacterial activity against Pseudomonas aeruginosa PTCC 1431 at 10 ug/ml after 24 hrs by disk diffusion sensitivity assay; conditions: PTCC 1431, 24 h, read-out: IZ
# [23] = test system: Staphylococcus aureus; assay: Antibacterial activity against Staphylococcus aureus PTCC 1074 at 10 ug/ml after 24 hrs by disk diffusion sensitivity assay; conditions: PTCC 1074, 24 h, read-out: IZ
# [24] = test system: Bacillus subtilis; assay: Antibacterial activity against Bacillus subtilis PTCC 1365 at 10 ug/ml after 24 hrs by disk diffusion sensitivity assay; conditions: PTCC 1365, 24 h, read-out: IZ
compound,measurement,setting,value
O=c1[nH]c(-c2ccc(Br)cc2)nc2c1cnn2-c1ccc([N+](=O)[O-])cc1[N+](=O)[O-],zone of inhibition at 100 µg/mL,[1],9 mm
same,zone of inhibition at 100 µg/mL,[2],17 mm
same,zone of inhibition at 100 µg/mL,[3],10 mm
same,zone of inhibition at 100 µg/mL,[4],9 mm
O=c1[nH]c(-c2ccc(Cl)cc2)nc2c1cnn2-c1ccc([N+](=O)[O-])cc1[N+](=O)[O-],zone of inhibition at 400 µg/mL,[5],10.5 mm
same,zone of inhibition at 400 µg/mL,[6],8 mm
same,zone of inhibition at 400 µg/mL,[7],8.5 mm
same,zone of inhibition at 400 µg/mL,[8],15 mm
O=c1[nH]c(-c2ccc([N+](=O)[O-])cc2)nc2c1cnn2-c1ccc([N+](=O)[O-])cc1[N+](=O)[O-],zone of inhibition at 300 µg/mL,[9],9 mm
same,zone of inhibition at 300 µg/mL,[10],9 mm
same,zone of inhibition at 300 µg/mL,[11],13.5 mm
same,zone of inhibition at 300 µg/mL,[12],8.5 mm
Cc1ccc(-c2nc3c(cnn3-c3ccc([N+](=O)[O-])cc3[N+](=O)[O-])c(=O)[nH]2)cc1,zone of inhibition at 200 µg/mL,[13],9 mm
same,zone of inhibition at 200 µg/mL,[14],9 mm
same,zone of inhibition at 200 µg/mL,[15],7.5 mm
same,zone of inhibition at 200 µg/mL,[16],13 mm
COc1ccc(-c2nc3c(cnn3-c3ccc([N+](=O)[O-])cc3[N+](=O)[O-])c(=O)[nH]2)cc1,zone of inhibition at 100 µg/mL,[1],10 mm
same,zone of inhibition at 100 µg/mL,[2],9.5 mm
same,zone of inhibition at 100 µg/mL,[3],12.5 mm
same,zone of inhibition at 100 µg/mL,[4],10 mm
O=c1[nH]c(-c2cccc(O)c2)nc2c1cnn2-c1ccc([N+](=O)[O-])cc1[N+](=O)[O-],zone of inhibition at 500 µg/mL,[17],12 mm
same,zone of inhibition at 500 µg/mL,[18],12 mm
same,zone of inhibition at 500 µg/mL,[19],9.5 mm
same,zone of inhibition at 500 µg/mL,[20],16 mm
O=c1[nH]c(-c2ccccc2)nc2c1cnn2-c1ccc([N+](=O)[O-])cc1[N+](=O)[O-],zone of inhibition at 400 µg/mL,[5],15 mm
same,zone of inhibition at 400 µg/mL,[6],9.5 mm
same,zone of inhibition at 400 µg/mL,[7],9 mm
same,zone of inhibition at 400 µg/mL,[8],10 mm
O=c1[nH]c(-c2cccc([N+](=O)[O-])c2)nc2c1cnn2-c1ccc([N+](=O)[O-])cc1[N+](=O)[O-],zone of inhibition at 400 µg/mL,[5],8 mm
same,zone of inhibition at 400 µg/mL,[6],9 mm
same,zone of inhibition at 400 µg/mL,[7],15 mm
same,zone of inhibition at 400 µg/mL,[8],11 mm
O=c1[nH]c(-c2ccccc2O)nc2c1cnn2-c1ccc([N+](=O)[O-])cc1[N+](=O)[O-],zone of inhibition at 500 µg/mL,[17],9 mm
same,zone of inhibition at 500 µg/mL,[18],7 mm
same,zone of inhibition at 500 µg/mL,[19],16 mm
same,zone of inhibition at 500 µg/mL,[20],9 mm
COc1cccc(-c2nc3c(cnn3-c3ccc([N+](=O)[O-])cc3[N+](=O)[O-])c(=O)[nH]2)c1,zone of inhibition at 100 µg/mL,[1],8 mm
same,zone of inhibition at 100 µg/mL,[2],11.5 mm
same,zone of inhibition at 100 µg/mL,[3],12.5 mm
same,zone of inhibition at 100 µg/mL,[4],9 mm
CN[C@@H]1[C@H](O[C@H]2[C@H](O[C@H]3[C@H](O)[C@@H](O)[C@H](N=C(N)N)[C@@H](O)[C@@H]3N=C(N)N)O[C@@H](C)[C@]2(O)C=O)O[C@@H](CO)[C@H](O)[C@H]1O [STREPTOMYCIN],zone of inhibition at 10 µg/mL,[21],17 mm
same,zone of inhibition at 10 µg/mL,[22],10 mm
same,zone of inhibition at 10 µg/mL,[23],15 mm
same,zone of inhibition at 10 µg/mL,[24],10 mm
